The text below walks through data of ChEMBL document CHEMBL2440006, “Mastering tricyclic ring systems for desirable functional cannabinoid activity” (Eur J Med Chem, 2013).

Cannabinoid receptor 1 (Homo sapiens), sequence (P21554 whole entry): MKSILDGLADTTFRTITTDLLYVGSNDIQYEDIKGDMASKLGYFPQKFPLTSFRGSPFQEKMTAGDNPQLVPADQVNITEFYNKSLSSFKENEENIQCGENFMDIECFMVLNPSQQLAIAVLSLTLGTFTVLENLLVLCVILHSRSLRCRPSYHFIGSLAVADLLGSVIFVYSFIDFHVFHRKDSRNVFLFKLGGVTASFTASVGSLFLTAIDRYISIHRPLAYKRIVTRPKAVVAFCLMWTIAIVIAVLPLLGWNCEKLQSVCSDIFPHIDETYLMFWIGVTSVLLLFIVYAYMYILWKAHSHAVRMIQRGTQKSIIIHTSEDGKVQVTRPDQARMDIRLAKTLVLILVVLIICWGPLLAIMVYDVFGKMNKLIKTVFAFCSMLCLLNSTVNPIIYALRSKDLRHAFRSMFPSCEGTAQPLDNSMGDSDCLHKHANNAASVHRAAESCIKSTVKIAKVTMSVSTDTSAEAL
T1 sequence (P34972 whole entry): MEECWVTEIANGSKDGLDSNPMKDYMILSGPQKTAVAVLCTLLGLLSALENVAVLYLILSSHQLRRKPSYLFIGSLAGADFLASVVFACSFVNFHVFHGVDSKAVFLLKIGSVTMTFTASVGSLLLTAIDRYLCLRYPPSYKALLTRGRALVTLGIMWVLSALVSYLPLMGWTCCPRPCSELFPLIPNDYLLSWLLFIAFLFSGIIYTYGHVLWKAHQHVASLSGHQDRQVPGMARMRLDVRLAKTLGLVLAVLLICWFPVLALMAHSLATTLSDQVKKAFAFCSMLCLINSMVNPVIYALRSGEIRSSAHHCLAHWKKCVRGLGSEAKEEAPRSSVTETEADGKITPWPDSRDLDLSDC

The first assay addresses T1, Cannabinoid receptor 2 (Homo sapiens, UniProt P34972). Nature of the assay: Displacement of [3H]-CP55940 from human CB2 receptor expressed in HEK293 cells after 1.5 hrs by microbeta liquid scintillation counting analysis. Format: cell-based. The note with it: hek293. In a few lines:
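Membranes from rat brain homogenate (CB1) or HEK293 cells expressing human CB2. GF/B filtration, then scintillation counting. IC50 by three-parameter logistic fit, Ki by Cheng-Prusoff. Three experiments in triplicate.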
For the compound `NCCCn1c2ccccc2c2cc(C(=O)N3CCCCC3)ccc21`, the inhibitory constant (Ki) (commonly a measure of affinity in units of concentration, obtained from inhibition or displacement) was “Not Active”.
As for `CCCCCn1c2ccccc2c2cc(C#N)ccc21`, the Ki result was “Not Active”.
Take `CCCCCn1c2ccccc2c2cc(C(=O)N3CC[N+](C)(C)CC3)ccc21.[I-]`: the inhibition constant (Ki) result is recorded as “Not Active”.
Still for that read-out and setting: the result for `O=C(c1ccc2c(c1)c1ccccc1n2CCN1CCCCC1)N1CCCCC1` reads “Not Active”; that for `O=C(c1ccc2[nH]c3ccccc3c2c1)N1CCCCC1`, “Not Active”.
Same read-out and setting: for `CCOC(=O)CCn1c2ccccc2c2cc(C(=O)N3CCS(=O)(=O)CC3)ccc21` the value was “Not Active”.
In the case of `CCCCCn1c2ccccc2c2cc(CN3CCNCC3)ccc21`, the Ki result is recorded as “Not Active”.
Same read-out and setting: for `CCCCCn1c2ccccc2c2cc(C(=O)NCC3CCNCC3)ccc21` the value was “Not Active”.
Take `CC(C)(C)OC(=O)NCCCn1c2ccccc2c2cc(C(=O)N3CCS(=O)(=O)CC3)ccc21`: the Ki result is “Not Active”.

The assay is the same for the next values; noted with them: read-out: Ki.
On to `CCCCCn1c2ccccc2c2cc(C(=O)CN3CCN(C)CC3)ccc21`, for which the Ki was 398 nM.
For `O=C(c1ccc2c(c1)c1ccccc1n2Cc1ccccn1)N1CCCCC1`, the Ki was found to be 215 nM.
Consider `CN(C)CCCn1c2ccccc2c2cc(C(=O)N3CCCCC3)ccc21`, for which the inhibition constant (Ki) was found to be 403 nM.
With `CCCCCCCn1c2ccccc2c2cc(C(=O)N3CCCCC3)ccc21`, the inhibition constant (Ki) turned out to be 827 nM.
As to `CCCCCn1c2ccccc2c2cc(C(=O)NN3CCCCC3)ncc21`, the Ki is 171 nM.
For the compound `CCCCCn1c2ccccc2c2cc(C(=O)CN3CCS(=O)(=O)CC3)ccc21`, the Ki is 502 nM.
As to `O=C(c1ccc2c(c1)c1ccccc1n2Cc1ccncc1)N1CCCCC1`, the inhibitory constant (Ki) is 91 nM.
For `CCCCCn1c2ccccc2c2cc(C(=S)N3CCCCC3)ccc21`, the inhibition constant (Ki) turned out to be 49.6 nM.
On the same count and under the same terms, the result for `O=C(c1ccc2c(c1)c1ccccc1n2CCCN1CCS(=O)(=O)CC1)N1CCCCC1` reads 249 nM.
Regarding `O=C(c1ccc2c(c1)c1ccccc1n2CC1CCOCC1)N1CCCCC1`, the inhibition constant Ki came out at 20 nM.
Turning to `CCCCCn1c2ccccc2c2cc(C(=O)CN3CCCCC3)ccc21`, the Ki was determined as 1090 nM.
Consider `CCCCCn1c2ccccc2c2cc(C(=O)N3CCOCC3)ccc21`, for which the inhibition constant (Ki) was determined as 84.5 nM.
In the case of `CCCCCn1c2ccccc2c2cc(C(=O)N(CC)CC)ccc21`, the Ki is 51.8 nM.
For the compound `CCCCCn1c2ccccc2c2cc(C(=O)OCC)ncc21`, the inhibition constant (Ki) worked out at 1370 nM.

In another assay the target is T1, Cannabinoid receptor 2. Nature of the assay: Induction of human CB2 receptor internalization expressed in HEK293 cells at 10 uM relative to CP55940.
Conditions: not given; call rule not given here
Format: cell-based. The essentials: (§1)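 Cells stably expressing human CB1 or human CB2 receptors, exposed to test compound alone. […] Mean of two determinations.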
Consider `O=C(c1ccc2c(c1)c1ccccc1n2Cc1ccncc1)N1CCCCC1`, for which the Activity was determined as 66.3%.
On the same count and under the same terms, for `CCCCCn1c2ccccc2c2cc(C(=S)N3CCCCC3)ccc21` the value was 63%; for `O=C(c1ccc2c(c1)c1ccccc1n2CC1CCOCC1)N1CCCCC1`, 86.2%.
Regarding `CCCCCn1c2ccccc2c2cc(C(=O)CN3CCCCC3)ccc21`, the Activity amounted to 103%.
Consider `CCCCCn1c2ccccc2c2cc(C(=O)N3CCOCC3)ccc21`, for which the Activity was determined as 78.7%.
On to `CCCCCn1c2ccccc2c2cc(C(=O)N(CC)CC)ccc21`, for which the Activity was found to be 53.1%.

Tested on in the next assay: not listed separately
As to the kind of experiment: Selectivity ratio of Ki for rat CB1 receptor to Ki for human CB2 receptor.
Conditions: not given
As for `CCCCCn1c2ccccc2c2cc(C(=O)CN3CCN(C)CC3)ccc21`, the Ratio Ki turned out to be 3.78.
Consider `O=C(c1ccc2c(c1)c1ccccc1n2Cc1ccccn1)N1CCCCC1`, for which the Ratio Ki came out at 1.87.
With `CN(C)CCCn1c2ccccc2c2cc(C(=O)N3CCCCC3)ccc21`, the Ratio Ki is 5.92.
Take `CCCCCCCn1c2ccccc2c2cc(C(=O)N3CCCCC3)ccc21`: the Ratio Ki was determined as 1.14.
Turning to `CCCCCn1c2ccccc2c2cc(C(=O)NN3CCCCC3)ncc21`, the Ratio Ki is 2.07.
For `CCCCCn1c2ccccc2c2cc(C(=O)CN3CCS(=O)(=O)CC3)ccc21`, the Ratio Ki was 1.34.
As for `O=C(c1ccc2c(c1)c1ccccc1n2Cc1ccncc1)N1CCCCC1`, the Ratio Ki was 4.32.
Still for that read-out and setting: the result for `CCCCCn1c2ccccc2c2cc(C(=S)N3CCCCC3)ccc21` reads 0.82; that for `O=C(c1ccc2c(c1)c1ccccc1n2CCCN1CCS(=O)(=O)CC1)N1CCCCC1`, 9.54; that for `O=C(c1ccc2c(c1)c1ccccc1n2CC1CCOCC1)N1CCCCC1`, 0.98.
For the compound `CCCCCn1c2ccccc2c2cc(C(=O)CN3CCCCC3)ccc21`, the Ratio Ki came out at 3.05.
With `CCCCCn1c2ccccc2c2cc(C(=O)N3CCOCC3)ccc21`, the Ratio Ki stood at 0.71.
On the same count and under the same terms, for `CCCCCn1c2ccccc2c2cc(C(=O)N(CC)CC)ccc21` the value was 2.03.
In the case of `CCCCCn1c2ccccc2c2cc(C(=O)OCC)ncc21`, the Ratio Ki worked out at 1.36.

A further assay concerns the target Cannabinoid receptor 1 (Homo sapiens) (UniProt P21554). As to the kind of experiment: Induction of human CB1 receptor internalization expressed in HEK293 cells at 10 uM relative to CP55940. Format: cell-based.
Conditions: not given
The essentials: as §1
With `O=C(c1ccc2c(c1)c1ccccc1n2Cc1ccncc1)N1CCCCC1`, the Activity was 74.9%.
Turning to `CCCCCn1c2ccccc2c2cc(C(=S)N3CCCCC3)ccc21`, the Activity was found to be 124%.
On the same count and under the same terms, the result for `O=C(c1ccc2c(c1)c1ccccc1n2CC1CCOCC1)N1CCCCC1` reads 142%; that for `CCCCCn1c2ccccc2c2cc(C(=O)CN3CCCCC3)ccc21`, -20.4%; that for `CCCCCn1c2ccccc2c2cc(C(=O)N3CCOCC3)ccc21`, 115%.
For `CCCCCn1c2ccccc2c2cc(C(=O)N(CC)CC)ccc21`, the Activity turned out to be 102%.

The target in a further assay is Cannabinoid receptor 1 (Rattus norvegicus, UniProt P20272). As to the kind of experiment: Displacement of [3H]-CP55940 from CB1 receptor in rat brain homogenate after 1.5 hrs by microbeta liquid scintillation counting analysis. Format: tissue-based.
Cannabinoid receptor 1, sequence (P20272 whole entry): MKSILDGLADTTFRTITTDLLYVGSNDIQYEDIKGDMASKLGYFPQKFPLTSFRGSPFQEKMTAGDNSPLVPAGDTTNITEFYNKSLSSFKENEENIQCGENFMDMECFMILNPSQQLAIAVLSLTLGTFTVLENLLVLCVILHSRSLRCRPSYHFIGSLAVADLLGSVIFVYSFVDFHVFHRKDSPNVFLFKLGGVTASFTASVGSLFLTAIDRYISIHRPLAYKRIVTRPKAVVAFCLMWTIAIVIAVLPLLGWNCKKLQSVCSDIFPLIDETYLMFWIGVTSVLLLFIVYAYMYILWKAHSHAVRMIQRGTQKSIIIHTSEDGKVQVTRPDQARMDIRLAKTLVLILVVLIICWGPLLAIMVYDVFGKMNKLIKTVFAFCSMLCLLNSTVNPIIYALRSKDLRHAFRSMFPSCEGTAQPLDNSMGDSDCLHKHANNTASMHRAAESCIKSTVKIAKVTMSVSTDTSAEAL
Conditions: not given
In a few lines: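 Membranes from rat brain homogenate (CB1) or HEK293 cells expressing human CB2. […] GF/B filtration, then scintillation counting. […] IC50 by three-parameter logistic fit, Ki by Cheng-Prusoff. Three experiments in triplicate.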
For orientation: Loss of bound radioactivity is the signal in a displacement assay; it reports binding, not function.
With `NCCCn1c2ccccc2c2cc(C(=O)N3CCCCC3)ccc21`, the Ki entry is “Not Active”.
For `CCCCCn1c2ccccc2c2cc(C#N)ccc21`, the inhibitory constant (Ki) entry is reported as “Not Active”.
As for `CCCCCn1c2ccccc2c2cc(C(=O)N3CC[N+](C)(C)CC3)ccc21.[I-]`, the Ki entry is “Not Active”.
On to `O=C(c1ccc2c(c1)c1ccccc1n2CCN1CCCCC1)N1CCCCC1`, for which the Ki result was “Not Active”.
Take `O=C(c1ccc2[nH]c3ccccc3c2c1)N1CCCCC1`: the inhibition constant Ki result is recorded as “Not Active”.
For `CCOC(=O)CCn1c2ccccc2c2cc(C(=O)N3CCS(=O)(=O)CC3)ccc21`, the inhibition constant (Ki) result was “Not Active”.
`CCCCCn1c2ccccc2c2cc(CN3CCNCC3)ccc21`: the Ki result was “Not Active”.
Take `CCCCCn1c2ccccc2c2cc(C(=O)NCC3CCNCC3)ccc21`: the inhibition constant (Ki) result was “Not Active”.
In the case of `CC(C)(C)OC(=O)NCCCn1c2ccccc2c2cc(C(=O)N3CCS(=O)(=O)CC3)ccc21`, the inhibition constant (Ki) entry was “Not Active”.

The assay is the same for the next values; noted with them: read-out: Ki.
Consider `CCCCCn1c2ccccc2c2cc(C(=O)CN3CCN(C)CC3)ccc21`, for which the inhibitory constant (Ki) turned out to be 1500 nM.
As to `O=C(c1ccc2c(c1)c1ccccc1n2Cc1ccccn1)N1CCCCC1`, the inhibition constant (Ki) worked out at 403 nM.
`CN(C)CCCn1c2ccccc2c2cc(C(=O)N3CCCCC3)ccc21`: the inhibitory constant (Ki) turned out to be 2390 nM.
For the compound `CCCCCCCn1c2ccccc2c2cc(C(=O)N3CCCCC3)ccc21`, the Ki is 943 nM.
Turning to `CCCCCn1c2ccccc2c2cc(C(=O)NN3CCCCC3)ncc21`, the Ki stood at 354 nM.
Regarding `CCCCCn1c2ccccc2c2cc(C(=O)CN3CCS(=O)(=O)CC3)ccc21`, the inhibitory constant (Ki) was determined as 675 nM.
As to `O=C(c1ccc2c(c1)c1ccccc1n2Cc1ccncc1)N1CCCCC1`, the Ki was determined as 393 nM.
Still for that read-out and setting: for `CCCCCn1c2ccccc2c2cc(C(=S)N3CCCCC3)ccc21` the value was 40.6 nM; for `O=C(c1ccc2c(c1)c1ccccc1n2CCCN1CCS(=O)(=O)CC1)N1CCCCC1`, 2380 nM; for `O=C(c1ccc2c(c1)c1ccccc1n2CC1CCOCC1)N1CCCCC1`, 19.5 nM.
On to `CCCCCn1c2ccccc2c2cc(C(=O)CN3CCCCC3)ccc21`, for which the Ki worked out at 3330 nM.
The same measure, in the same setting: for `CCCCCn1c2ccccc2c2cc(C(=O)N3CCOCC3)ccc21` the value was 60 nM; for `CCCCCn1c2ccccc2c2cc(C(=O)N(CC)CC)ccc21`, 105 nM.
`CCCCCn1c2ccccc2c2cc(C(=O)OCC)ncc21`: the Ki came to 1860 nM.
